Activity calls are given as the source filed them. No cut-off for these calls is given here.
Assays:
[1] = biological target: T1, Oxysterols receptor LXR-beta (Homo sapiens, UniProt P55055); assay: Agonist activity at LXRbeta (unknown origin) expressed in African green monkey CV1 cells; type: cell-based
T1 sequence (P55055 whole entry): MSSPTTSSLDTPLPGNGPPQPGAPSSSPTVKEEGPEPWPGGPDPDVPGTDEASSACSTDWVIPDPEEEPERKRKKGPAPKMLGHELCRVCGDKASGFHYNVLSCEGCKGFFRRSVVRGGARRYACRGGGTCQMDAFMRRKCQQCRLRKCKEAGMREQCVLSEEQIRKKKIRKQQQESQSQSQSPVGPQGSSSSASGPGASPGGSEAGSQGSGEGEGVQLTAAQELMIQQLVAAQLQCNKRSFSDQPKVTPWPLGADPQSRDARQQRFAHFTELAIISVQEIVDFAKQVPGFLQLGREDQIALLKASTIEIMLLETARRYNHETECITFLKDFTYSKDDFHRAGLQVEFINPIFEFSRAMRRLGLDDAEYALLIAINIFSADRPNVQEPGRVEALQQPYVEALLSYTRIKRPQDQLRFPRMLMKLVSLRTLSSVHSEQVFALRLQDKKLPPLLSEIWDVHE

Cytochrome P450 3A4 = Cytochrome P450 3A4 (Homo sapiens, UniProt P08684); assay: Inhibition of CYP3A4 (unknown origin); type: ADME
Cytochrome P450 3A4, sequence (P08684 whole entry): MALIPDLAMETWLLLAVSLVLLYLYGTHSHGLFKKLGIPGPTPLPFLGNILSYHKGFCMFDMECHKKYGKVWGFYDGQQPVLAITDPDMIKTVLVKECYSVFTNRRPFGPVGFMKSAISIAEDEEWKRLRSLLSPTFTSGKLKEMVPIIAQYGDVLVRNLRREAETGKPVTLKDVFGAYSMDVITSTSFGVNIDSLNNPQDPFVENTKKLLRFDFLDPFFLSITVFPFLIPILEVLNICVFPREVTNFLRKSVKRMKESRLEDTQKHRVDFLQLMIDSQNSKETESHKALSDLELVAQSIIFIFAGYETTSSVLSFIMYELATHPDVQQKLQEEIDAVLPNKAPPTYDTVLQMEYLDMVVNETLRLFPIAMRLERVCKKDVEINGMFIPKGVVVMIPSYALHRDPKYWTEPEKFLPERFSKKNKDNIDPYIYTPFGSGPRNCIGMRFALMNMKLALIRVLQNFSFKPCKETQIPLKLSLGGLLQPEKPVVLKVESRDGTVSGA

Cytochrome P450 2C19 = Cytochrome P450 2C19 (Homo sapiens, UniProt P33261); assay: Inhibition of CYP2C19 (unknown origin); type: ADME
Cytochrome P450 2C19, sequence (P33261 whole entry): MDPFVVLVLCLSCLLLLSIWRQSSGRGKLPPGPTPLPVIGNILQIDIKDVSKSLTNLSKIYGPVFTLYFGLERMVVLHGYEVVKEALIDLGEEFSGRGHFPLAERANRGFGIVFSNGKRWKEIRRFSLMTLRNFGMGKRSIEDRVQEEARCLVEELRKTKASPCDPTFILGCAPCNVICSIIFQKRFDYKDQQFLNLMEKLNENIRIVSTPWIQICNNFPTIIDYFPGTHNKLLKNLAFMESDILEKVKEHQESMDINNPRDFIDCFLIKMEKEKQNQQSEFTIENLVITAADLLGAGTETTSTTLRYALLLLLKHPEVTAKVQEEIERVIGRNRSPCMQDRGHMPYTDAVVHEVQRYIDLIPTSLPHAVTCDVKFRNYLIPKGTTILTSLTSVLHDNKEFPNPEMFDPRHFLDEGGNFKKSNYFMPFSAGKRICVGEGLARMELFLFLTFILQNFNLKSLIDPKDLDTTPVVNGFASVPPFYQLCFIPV

[2] = biological target: T2, Oxysterols receptor LXR-alpha (Homo sapiens, UniProt Q13133); assay: Agonist activity at LXRalpha (unknown origin) expressed in African green monkey CV1 cells; type: cell-based
T2 sequence (Q13133 whole entry): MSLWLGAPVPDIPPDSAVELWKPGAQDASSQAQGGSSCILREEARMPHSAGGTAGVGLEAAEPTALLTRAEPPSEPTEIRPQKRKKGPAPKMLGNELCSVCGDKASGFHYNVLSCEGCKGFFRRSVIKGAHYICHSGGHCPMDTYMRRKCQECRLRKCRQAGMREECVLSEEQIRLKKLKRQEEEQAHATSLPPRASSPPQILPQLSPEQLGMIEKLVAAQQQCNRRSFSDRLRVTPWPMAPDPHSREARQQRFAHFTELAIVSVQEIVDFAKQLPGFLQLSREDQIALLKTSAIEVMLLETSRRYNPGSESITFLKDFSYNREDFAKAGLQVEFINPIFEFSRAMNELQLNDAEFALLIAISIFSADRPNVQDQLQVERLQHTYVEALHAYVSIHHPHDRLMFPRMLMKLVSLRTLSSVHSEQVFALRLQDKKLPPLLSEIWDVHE

Mus musculus [3] = assay: Inhibition of IL2/IL23-induced IL6 production in po bid dosed C57BL/6 mouse treated 30 mins prior to 24 hrs IL2 challenge followed by IL2/IL23 addition at 0,7 and 23 hrs measured after 7 hrs post last IL2/IL23 challenge; type: functional, organism-based
Summary of the method: (§1)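 Naive mice were challenged three times with IL-2 plus IL-23 (first at 0 and 7 h) and dosed orally bid at 5, 15 or 50 mg/kg. Serum cytokines were measured 7 h after the final IL-2/IL-23 administration. An anti-IL-23 antibody served as positive control.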

[4] = Inhibition of CYP1B2 (unknown origin); type: ADME, Homo sapiens
Cytochrome P450 1A2 = biological target: T3, Cytochrome P450 1A2 (Homo sapiens, UniProt P05177); assay: Inhibition of CYP1A2 (unknown origin); type: ADME
T3 sequence (P05177 whole entry): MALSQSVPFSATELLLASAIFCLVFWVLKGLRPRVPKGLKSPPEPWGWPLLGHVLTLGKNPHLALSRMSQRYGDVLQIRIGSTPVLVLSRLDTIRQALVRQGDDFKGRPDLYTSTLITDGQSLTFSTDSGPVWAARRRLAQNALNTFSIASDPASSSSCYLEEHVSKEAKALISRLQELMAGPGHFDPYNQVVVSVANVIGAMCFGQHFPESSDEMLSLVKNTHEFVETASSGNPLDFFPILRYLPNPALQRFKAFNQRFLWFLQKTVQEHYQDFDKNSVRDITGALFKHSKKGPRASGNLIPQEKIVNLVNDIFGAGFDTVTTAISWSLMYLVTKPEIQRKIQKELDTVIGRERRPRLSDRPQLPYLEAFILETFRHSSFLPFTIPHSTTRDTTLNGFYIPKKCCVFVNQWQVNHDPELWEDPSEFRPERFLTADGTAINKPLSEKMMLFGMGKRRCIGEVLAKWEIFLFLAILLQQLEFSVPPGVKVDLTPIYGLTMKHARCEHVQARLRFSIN

Mus musculus [5] = assay: Inhibition of IL2/IL23-induced IL22 production in po bid dosed C57BL/6 mouse treated 30 mins prior to 24 hrs IL2 challenge followed by IL2/IL23 addition at 0,7 and 23 hrs measured after 7 hrs post last IL2/IL23 challenge; type: functional, organism-based; summary of the method: as §1
[6] = Oral bioavailability in Balb/c mouse at 10 mg/kg; type: ADME, organism-based; conditions: in vivo
Summary of the method: (§2)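 Balb/c mice given a single intravenous dose of 2 mg/kg or an oral dose of 10 mg/kg. Plasma exposure was followed to derive Cmax, Tmax, AUC, t1/2, clearance, Vss and oral bioavailability (F).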

[7] = biological target: T4, Nuclear receptor ROR-beta (Homo sapiens) (UniProt Q92753); assay: Agonist activity at GAL4-fused RORbeta LBD (200 to 559 residues) (unknown origin) expressed in human Jurkat cells measured after 18 hrs by native IL17 promoter driven steady-glo luciferase assay; type: cell-based
T4 sequence (whole entry): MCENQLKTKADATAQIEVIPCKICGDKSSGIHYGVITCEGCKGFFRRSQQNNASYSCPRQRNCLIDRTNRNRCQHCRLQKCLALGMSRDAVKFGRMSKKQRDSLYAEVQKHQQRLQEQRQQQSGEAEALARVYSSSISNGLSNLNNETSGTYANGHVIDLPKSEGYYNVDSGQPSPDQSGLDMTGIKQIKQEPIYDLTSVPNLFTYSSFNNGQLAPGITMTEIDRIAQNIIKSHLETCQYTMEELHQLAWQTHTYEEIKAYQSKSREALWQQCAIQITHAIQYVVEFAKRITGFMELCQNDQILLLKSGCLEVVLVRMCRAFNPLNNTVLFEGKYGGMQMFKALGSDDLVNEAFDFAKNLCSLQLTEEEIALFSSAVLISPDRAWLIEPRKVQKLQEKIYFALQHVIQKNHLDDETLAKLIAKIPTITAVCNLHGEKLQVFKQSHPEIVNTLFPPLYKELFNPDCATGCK

[8] = Stability in mouse liver microsomes assessed as parent compound remaining after 10 mins; type: ADME, Microsome; conditions: read-out: Stability
Summary of the method: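 Rough stability screen: compound incubated with mouse liver microsomes for 10 min, reported as percentage of parent remaining.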

Mus musculus [9] = assay: Inhibition of IL2/IL23-induced GM-CSF production in po bid dosed C57BL/6 mouse treated 30 mins prior to 24 hrs IL2 challenge followed by IL2/IL23 addition at 0,7 and 23 hrs measured after 7 hrs post last IL2/IL23 challenge; type: functional, organism-based; summary of the method: as §1
[10] = AUC in Balb/c mouse at 10 mg/kg, po; type: ADME, organism-based; conditions: in vivo; summary of the method: as §2
[11] = Cmax in Balb/c mouse at 10 mg/kg, po; type: ADME, organism-based; parameters: dose 10 mg/kg, route oral; conditions: in vivo; summary of the method: as §2
[12] = Half life in Balb/c mouse at 2 mg/kg, iv; type: ADME, organism-based; conditions: in vivo; summary of the method: as §2
[13] = Protein binding in human plasma assessed as unbound fraction; type: ADME, cell-free

Q: What does the source list for `O=C(O)[C@H]1CC[C@H](C(=O)N2CC[C@](c3ccc(C(F)(C(F)(F)F)C(F)(F)F)cc3)(S(=O)(=O)c3ccc(F)cc3)C2)CC1`?
A: EC50 [1]: > 7.5 µM; IC50 (Cytochrome P450 3A4): > 20 µM; IC50 (Cytochrome P450 2C19): > 20 µM; EC50 [2]: > 7.5 µM; inhibition (Mus musculus [3]): Dose-dependent effect; IC50 [4]: > 20 µM; IC50 (Cytochrome P450 1A2): > 20 µM; inhibition (Mus musculus [5]): Dose-dependent effect; bioavailability [6]: 99%; Activity [7]: inactive; remaining at 10 min [8]: 86%; inhibition (Mus musculus [9]): Dose-dependent effect; AUC [10]: 36.6 µM·h; Cmax [11]: 6.6 µM; half-life [12]: 7.2 h; fraction unbound [13]: 0.037
